Active and inactive are the calls of the source. No cut-off for these calls is given here.
What was measured:
Mus musculus [1] = assay: Anticonvulsant activity in ip dosed C57B/6 mouse assessed as protection against maximal electroshock-induced seizures administered before 30 mins of MES induction; type: functional; details: C57B/6, ip, 0.5 h
Summary of the method: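 Compound in polyethyleneglycol-400 given ip to C57B/6 mice (18–25 g, 10 per group) over a dose range. 30 min post-dose, 60-Hz alternating current, 50 mA, applied via corneal electrodes for 0.2 s. Protection scored as abolition of hind-leg tonic maximal extension; doses spanning 10–90% protection used to derive ED50.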

[2] = Neurotoxicity in C57B/6 mouse assessed as inability to maintain equilibrium on 1-in diameter rod for 1 min after 30 mins by rotarod test; type: toxicity, organism-based; details: in vivo
Summary of the method: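 Rotarod neurotoxicity: C57B/6 mice (18–25 g, groups of 10) dosed ip with compound in polyethyleneglycol-400 over a dose range; 30 min later placed on 1-in. knurled rod rotating at 6 rpm for 1 min. Toxicity = failure to keep equilibrium in each of three trials; doses spanning 10–90% used for TD50.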

Mus musculus [3] = organism: Mus musculus; assay: Protective index, ratio of TD50 for neurotoxicity in C57B/6 mouse to ED50 for anticonvulsant activity in C57B/6 mouse; type: functional
Summary of the method: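 PI computed as TD50 (rotarod neurotoxicity) divided by ED50 (MES test), both in ip-dosed C57B/6 mice, compounds in PEG-400, tested 30 min post-dose.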

Mus musculus [4] = assay: Anticonvulsant activity in ip dosed C57B/6 mouse assessed as protection against strychnine-induced seizures administered before 30 mins of strychnine induction measured for 30 mins; type: functional, organism-based
Summary of the method: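 C57B/6 mice (18–25 g, groups of 10) received compound ip in polyethyleneglycol-400; 30 min later strychnine chlorhydrate in saline (1.2 mg/mL, 1 mL/kg) given sc, a dose convulsing all naïve animals. Mice observed individually for 30 min.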

Mus musculus [5] = assay: Anticonvulsant activity in ip dosed C57B/6 mouse assessed as protection against pentylenetetrazole-induced seizures administered before 30 mins of pentylenetetrazole induction; type: functional; details: C57B/6, ip, 0.5 h
Summary of the method: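 Pentylenetetrazole 85 mg/kg sc, a dose convulsing 100% of naïve animals, given 30 min after ip compound (PEG-400 vehicle, several doses) to C57B/6 mice, 18–25 g, groups of 10. ED50 calculated as dose preventing tonic convulsions in 50% of animals.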

Mus musculus [6] = assay: Anticonvulsant activity in ip dosed C57B/6 mouse assessed as protection against 3 mercaptopropionic acid-induced seizures administered before 30 mins of 3 mercaptopropionic acid induction measured after 1 hr; type: functional; details: C57B/6, ip
Summary of the method: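 C57B/6 mice (18–25 g), groups of 10, given test compound ip in polyethyleneglycol-400 across a dose range; 30 min later 3-MP 40 mg/kg in saline injected sc. Endpoint: prevention of tonic convulsions; ED50 calculated as dose protecting 50% of animals.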

Mus musculus [7] = assay: Anticonvulsant activity in ip dosed C57B/6 mouse assessed as protection against thiosemicarbazide-induced seizures administered before 30 mins of thiosemicarbazide induction measured after 1 hr; type: functional; details: C57B/6, ip
Summary of the method: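 Thiosemicarbazide 50 mg/kg ip, a dose convulsing 100% of animals, given 30 min after ip test compound (PEG-400, various doses) to C57B/6 mice (18–25 g, n=10/group). Tonic convulsions scored; ED50 calculated as dose preventing them in 50% of treated animals.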

Mus musculus [8] = assay: Anticonvulsant activity in ip dosed C57B/6 mouse assessed as protection against isoniazid-induced seizures administered before 30 mins of isoniazid induction measured for 1 hr; type: functional; details: C57B/6, ip
Summary of the method: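 Mice (C57B/6, 18–25 g; n=10 per group) dosed ip with compound in PEG-400 at several doses, then challenged 30 min later with isoniazid 250 mg/kg ip, a dose convulsing all naïve animals. Housed singly and watched 1 h for tonic convulsions; ED50 = dose preventing them in 50% of animals.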

SMILES | ED50 (Mus musculus [1]) | further results
O=c1cnnc2n1-c1ccc(OCc3ccc(Br)cc3)cc1CC2 | 64.2 mg/kg | 
O=c1cnnc2n1-c1ccc(OCc3ccccc3)cc1CC2 | 22.8 mg/kg | 
O=c1cnnc2n1-c1ccc(OCc3ccccc3Br)cc1CC2 | 16.4 mg/kg | TD50 at 30 min [2]: 132 mg/kg; PI (Mus musculus [3]): 8
O=c1cnnc2n1-c1ccc(OCc3ccc(Cl)cc3Cl)cc1CC2 | 26.4 mg/kg | 
O=c1cnnc2n1-c1ccc(OCc3ccccc3Cl)cc1CC2 | 13.7 mg/kg | TD50 at 30 min [2]: 106 mg/kg; PI (Mus musculus [3]): 7.7
CCCCCCCCCCCCOc1ccc2c(c1)CCc1nncc(=O)n1-2 | 54.8 mg/kg | 
CCOc1ccc2c(c1)CCc1nncc(=O)n1-2 | 39.4 mg/kg | 
CCCCCOc1ccc2c(c1)CCc1nncc(=O)n1-2 | 21.9 mg/kg | 
NC(=O)N1c2ccccc2C=Cc2ccccc21 [CARBAMAZEPINE] |  | ED50 (Mus musculus [4]): inactive; PI (Mus musculus [3]): 6.4
O=c1cnnc2n1-c1ccc(OCc3cccc(F)c3)cc1CC2 | 31.7 mg/kg | 
CCCCCCCOc1ccc2c(c1)CCc1nncc(=O)n1-2 | 11.4 mg/kg | TD50 at 30 min [2]: 114 mg/kg; PI (Mus musculus [3]): 10
Cc1nnc2n(c1=O)-c1ccc(OCc3ccccc3)cc1CC2 | > 100 mg/kg | 
O=c1cnnc2n1-c1ccc(OCc3ccc(Cl)cc3)cc1CC2 | 32.9 mg/kg | 
Cc1ccc(COc2ccc3c(c2)CCc2nncc(=O)n2-3)cc1 | 27.4 mg/kg | 
COc1ccc(COc2ccc3c(c2)CCc2nncc(=O)n2-3)cc1 | 56.8 mg/kg | 
CCCCCCCCOc1ccc2c(c1)CCc1nncc(=O)n1-2 | 12.7 mg/kg | TD50 at 30 min [2]: 98.6 mg/kg; PI (Mus musculus [3]): 7.76
O=c1cnnc2n1-c1ccc(OCc3c(Cl)cccc3Cl)cc1CC2 | 20.5 mg/kg | 
CCCCCCOc1ccc2c(c1)CCc1nnc(C)c(=O)n1-2 | > 100 mg/kg | 
CCCCCCOc1ccc2c(c1)CCc1nncc(=O)n1-2 | 19.7 mg/kg | TD50 at 30 min [2]: 82.2 mg/kg; PI (Mus musculus [3]): 4.2
CCCCOc1ccc2c(c1)CCc1nncc(=O)n1-2 | 22.7 mg/kg | 
c1ccc(COc2ccc3c(c2)CCc2nncn2-3)cc1 |  | ED50 (Mus musculus [5]): 24 mg/kg
O=c1cnnc2n1-c1ccc(OCc3ccccc3F)cc1CC2 | 23.7 mg/kg | 
O=c1cnnc2n1-c1ccc(OCc3ccc(F)cc3)cc1CC2 | 38 mg/kg | 
CCCOc1ccc2c(c1)CCc1nncc(=O)n1-2 | 32.9 mg/kg | 
O=C1CCc2cc(OCc3ccccc3)ccc2N1 | 29.6 mg/kg | 
O=c1cnnc2n1-c1ccc(OCc3cccc(Cl)c3)cc1CC2 | 22.8 mg/kg | ED50 (Mus musculus [6]): 11.8 mg/kg; ED50 (Mus musculus [5]): 11.3 mg/kg; ED50 (Mus musculus [4]): inactive; ED50 (Mus musculus [7]): 15.8 mg/kg; ED50 (Mus musculus [8]): 19.7 mg/kg
COc1ccc(COc2ccc3c(c2)CCc2nncc(=O)n2-3)cc1OC | 45.6 mg/kg | 

Reference: ChEMBL document CHEMBL1138577, “Design, synthesis of 8-alkoxy-5,6-dihydro-[1,2,4]triazino[4,3-a]quinolin-1-ones with anticonvulsant activity” (Eur J Med Chem, 2009)
